Results from publication PMC8448912 (ChemMedChem, 2021).

Assays:
Type in all cases: cell-based
MDA-MB-231 (Breast) = assay: MTT antiproliferative assay, 72 h; conditions: Homo sapiens, MDA-MB-231, 72 h, read-out: IC50 values
In short: (§1)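 Human cancer cell lines (breast MDA-MB-231 and MCF-7, ovarian A2780, colorectal Caco-2 and HT-29) exposed to test compound for 72 h. Growth measured by MTT assay. IC50 values reported as mean ± SDM, n = 3.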

[1] = system: panel of breast, ovarian and colorectal cancer cells; assay: antiproliferative activity in the panel of cell lines; conditions: read-out: IC50 values in this screen
In short: as §1

HT-29 (Colon) = assay: MTT antiproliferative assay, 72 h; conditions: Homo sapiens, HT-29, 72 h, read-out: IC50 values
In short: as §1

Caco-2 (Colon) = assay: MTT antiproliferative assay, 72 h; conditions: Homo sapiens, Caco-2, 72 h, read-out: IC50 values
In short: as §1

A2780 (Ovary) = assay: MTT antiproliferative assay, 72 h; conditions: Homo sapiens, A2780, 72 h, read-out: IC50 values
In short: as §1

MRC-5 (Normal lung) = assay: MTT antiproliferative assay, 72 h; conditions: Homo sapiens, MRC5, 72 h, read-out: IC50 values
MCF-7 (Breast) = assay: MTT antiproliferative assay, 72 h; conditions: Homo sapiens, MCF7, 72 h, read-out: IC50 values
In short: as §1

With `CC(=O)N(O)CCCCCNC(=O)CCC(=O)N(O)CCCCCNC(=O)CCC(=O)N(O)CCCCCN` [DFO, desferrioxamine] the IC50 (MDA-MB-231 (Breast)) was 5.8 ± 0.4 µM, the IC50 [1] was 2 to 20 µM and the IC50 (HT-29 (Colon)) was 2.4 ± 0.1 µM. For the same compound, the IC50 (Caco-2 (Colon)) was 3.7 ± 0.3 µM, the IC50 (A2780 (Ovary)) was 3.83 ± 0.02 µM and the IC50 (MRC-5 (Normal lung)) was 9 ± 1 µM. It also gave an IC50 (MCF-7 (Breast)) of 21 ± 2 µM.
